Activity calls are given as the source filed them. The rule behind the calls is not given here.
How the values were obtained:
A2780 = assay: Antiproliferative activity against human A2780 cells after 48 hrs by SRB assay; format: functional; details: A2780, 48 h
Method in brief: (§1)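 RPMI 1640 with 5% heat-inactivated FCS and 2 mM L-glutamine at 37 °C, 5% CO2. Seeded at 15,000 (WiDr, T-47D, HeLa) or 10,000 (A2780, SW1573, HBL-100) cells/well. Drug added day 1 in triplicate dilutions; vehicle DMSO 0.25% v/v final. 48 h, then TCA fixation and SRB staining read at OD 492 nm, background-corrected. GI50 from NCI percentage-growth formulas using T0 and T; mean of two to six experiments with SD.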

HBL-100 [1] = assay: Antiproliferative activity against human HBL100 cells after 48 hrs by SRB assay; format: functional; details: HBL-100, 48 h; method in brief: as §1
HeLa [2] = assay: Antiproliferative activity against human HeLa cells after 48 hrs by SRB assay; format: functional; method in brief: as §1
SW1573 [3] = assay: Antiproliferative activity against human SW1573 cells after 48 hrs by SRB assay; format: functional; details: SW1573, 48 h; method in brief: as §1
T47D [4] = assay: Antiproliferative activity against human T47D cells after 48 hrs by SRB assay; format: functional; method in brief: as §1
WiDr [5] = assay: Antiproliferative activity against human WiDr cells after 48 hrs by SRB assay; format: functional; method in brief: as §1
HBL-100 [6] = assay: Cell cycle arrest in human HBL100 cells by accumulation at subG1 phase after 24 hrs by flow cytometry; format: functional, cell-based
Method in brief: (§2)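 Cells seeded at 2.5–5 × 10^5 per well in six-well plates. After 24 h, compound added at three concentrations for a further 24 h; controls without drug. Cells trypsinized, fixed in ice-cold 70% ethanol overnight at −20 °C, treated with RNase (37 °C, 30 min, dark) and stained with propidium iodide. DNA content measured by flow cytometry, 25,000 cells/sample.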

HeLa [7] = assay: Cell cycle arrest in human HeLa cells by accumulation at subG1 phase after 24 hrs by flow cytometry; format: functional, cell-based; method in brief: as §2
SW1573 [8] = assay: Cell cycle arrest in human SW1573 cells by accumulation at subG1 phase after 24 hrs by flow cytometry; format: functional, cell-based; method in brief: as §2
T47D [9] = assay: Cell cycle arrest in human T47D cells by accumulation at subG1 phase after 24 hrs by flow cytometry; format: functional, cell-based; method in brief: as §2
WiDr [10] = assay: Cell cycle arrest in human WiDr cells by accumulation at subG1 phase after 24 hrs by flow cytometry; format: functional, cell-based; method in brief: as §2
HBL-100 [11] = assay: Cell cycle arrest in human HBL100 cells by increase in accumulation at G2/M phase at 2 uM after 24 hrs by flow cytometry; format: functional, cell-based; method in brief: as §2
T47D [12] = assay: Cell cycle arrest in human T47D cells by increase in accumulation at G2/M phase at 2 uM after 24 hrs by flow cytometry; format: functional, cell-based; method in brief: as §2
SW1573 [13] = assay: Cell cycle arrest in human SW1573 cells by increase in accumulation at G2/M phase at 2 uM after 24 hrs by flow cytometry; format: functional, cell-based; method in brief: as §2
HBL-100 [14] = assay: Cell cycle arrest in human HBL100 cells by decrease in accumulation at G1 phase at 2 uM after 24 hrs by flow cytometry; format: functional, cell-based; method in brief: as §2
T47D [15] = assay: Cell cycle arrest in human T47D cells by decrease in accumulation at G1 phase at 2 uM after 24 hrs by flow cytometry; format: functional, cell-based; method in brief: as §2
SW1573 [16] = assay: Cell cycle arrest in human SW1573 cells by decrease in accumulation at G1 phase at 2 uM after 24 hrs by flow cytometry; format: functional, cell-based; method in brief: as §2
HBL-100 [17] = assay: Cell cycle arrest in human HBL100 cells by decrease in accumulation at S phase at 2 uM after 24 hrs by flow cytometry; format: functional, cell-based; method in brief: as §2
T47D [18] = assay: Cell cycle arrest in human T47D cells by decrease in accumulation at S phase at 2 uM after 24 hrs by flow cytometry; format: functional, cell-based; method in brief: as §2
SW1573 [19] = assay: Cell cycle arrest in human SW1573 cells by decrease in accumulation at S phase at 2 uM after 24 hrs by flow cytometry; format: functional, cell-based; method in brief: as §2

SMILES | GI50 (A2780) [µM] | GI50 (HBL-100 [1]) [µM] | GI50 (HeLa [2]) [µM] | GI50 (SW1573 [3]) [µM] | GI50 (T47D [4]) [µM] | GI50 (WiDr [5]) [µM] | other results
CCc1ccc(C2=[N+]([O-])c3c(N)nc(SC)nc3C2=O)cc1 | 54 | 37 | 80 | 37 | 43 | 53 | –
Nc1nc(NCCN2CCCC2)nc2c1[N+]([O-])=C(c1ccccc1)C2=O | 2.6 | 1.8 | 16 | 6.2 | 13 | 14 | –
CSc1nc2c(c(N3CCCC3)n1)[N+]([O-])=C(c1ccccc1)C2=O | > 100 | > 100 | > 100 | > 100 | > 100 | > 100 | –
CN(C)CCCNc1nc(N)c2c(n1)C(=O)C(c1ccccc1)=[N+]2[O-] | 2.3 | 2 | 20 | 2.1 | 16 | 19 | –
COC(=O)CNc1nc(N)c2c(n1)C(=O)C(c1ccccc1)=[N+]2[O-] | 1.9 | 2.8 | 19 | 12 | 14 | 18 | –
Nc1nc(N2CCCCC2)nc2c1[N+]([O-])=C(c1ccccc1)C2=O | 2.9 | 1.7 | 3.5 | 3.3 | 2.7 | 3.7 | –
CSc1nc(N)c2c(n1)C(=O)C(c1ccc(C)cc1)=[N+]2[O-] | 93 | 28 | > 100 | 31 | > 100 | > 100 | –
Cc1ccc(C2=[N+]([O-])c3c(N)ncnc3C2=O)cc1 | > 100 | > 100 | > 100 | > 100 | > 100 | > 100 | –
C=CCNc1nc(N)c2c(n1)C(=O)C(c1ccccc1)=[N+]2[O-] | 1.9 | 2.7 | 7.6 | 6.8 | 2.8 | 4.7 | –
Nc1nc(NCCN2CCOCC2)nc2c1[N+]([O-])=C(c1ccccc1)C2=O | 2.9 | 3.4 | 15 | 14 | 17 | 16 | –
Nc1nc(N2CCCCCC2)nc2c1[N+]([O-])=C(c1ccccc1)C2=O | 1.8 | 1.4 | 2 | 1.3 | 0.35 | 1.8 | Activity (HBL-100 [6]): Dose-dependent effect; Activity (HeLa [7]): Dose-dependent effect; Activity (SW1573 [8]): Dose-dependent effect; Activity (T47D [9]): Dose-dependent effect; Activity (WiDr [10]): Dose-dependent effect; Activity (HBL-100 [11]): Active; Activity (T47D [12]): Active; Activity (SW1573 [13]): Active; Activity (HBL-100 [14]): Active; Activity (T47D [15]): Active; Activity (SW1573 [16]): Active; Activity (HBL-100 [17]): Active; Activity (T47D [18]): Active; Activity (SW1573 [19]): Active
Nc1nc(N2CCOCC2)nc2c1[N+]([O-])=C(c1ccccc1)C2=O | 37 | 22 | 38 | 27 | 7.5 | 20 | –
CN1CCN(c2nc(N)c3c(n2)C(=O)C(c2ccccc2)=[N+]3[O-])CC1 | 24 | 18 | > 100 | 23 | > 100 | 46 | –
Nc1nc(NCCc2ccccc2)nc2c1[N+]([O-])=C(c1ccccc1)C2=O | 37 | 17 | > 100 | 22 | 41 | 71 | –
CCc1ccc(C2=[N+]([O-])c3c(N)ncnc3C2=O)cc1 | 39 | 54 | 75 | 40 | 82 | 70 | –
CSc1nc(NCCN2CCOCC2)c2c(n1)C(=O)C(c1ccccc1)=[N+]2[O-] | > 100 | 24 | > 100 | > 100 | > 100 | > 100 | –
CSc1nc(NCc2ccccc2)c2c(n1)C(=O)C(c1ccccc1)=[N+]2[O-] | 59 | 27 | 36 | 26 | 81 | 79 | –
Nc1nc(NCc2ccccc2)nc2c1[N+]([O-])=C(c1ccccc1)C2=O | 3.7 | 5.1 | 29 | 30 | 4 | 24 | –
C[S+]([O-])c1nc(N)c2c(n1)C(=O)C(c1ccccc1)=[N+]2[O-] (centres undefined) | 79 | 32 | > 100 | > 100 | > 100 | > 100 | –
Nc1ncnc2c1[N+]([O-])=C(c1ccccc1)C2=O | 30 | 72 | > 100 | 85 | > 100 | > 100 | –
